Data published in ChEMBL document CHEMBL4368914, “Tricyclic Indazoles-A Novel Class of Selective Estrogen Receptor Degrader Antagonists” (J Med Chem, 2019).

test system: not listed separately; assay: Fraction unbound in Alderley Park Han Wistar rat plasma by equilibrium dialysis; format: ADME, cell-free; details: not given
Method in brief: (§1)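 Equilibrium dialysis from DMSO stock in 10% plasma, either Alderley Park Han Wistar rat plasma or human plasma.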

fraction unbound	SMILES
0.0052	CC(C)CN1[C@H](c2c(F)cc(/C=C/C(=O)O)cc2F)c2ccc3[nH]ncc3c2C[C@H]1C
0.036	CC(C)CN1CCc2c(ccc3[nH]ncc23)[C@H]1c1ccc(/C=C/C(=O)O)cc1
0.068	CC(C)CN1CCc2c(ccc3[nH]ccc23)C1c1ccc(/C=C/C(=O)O)cc1 (configuration not stated)

biological target: T1, Estrogen receptor (Homo sapiens, UniProt P03372); assay: Binding affinity to recombinant human GST-tagged ERalpha LBD expressed in baculovirus-infected insect cells by lantha screen assay; details: not given
T1 sequence (P03372 whole entry): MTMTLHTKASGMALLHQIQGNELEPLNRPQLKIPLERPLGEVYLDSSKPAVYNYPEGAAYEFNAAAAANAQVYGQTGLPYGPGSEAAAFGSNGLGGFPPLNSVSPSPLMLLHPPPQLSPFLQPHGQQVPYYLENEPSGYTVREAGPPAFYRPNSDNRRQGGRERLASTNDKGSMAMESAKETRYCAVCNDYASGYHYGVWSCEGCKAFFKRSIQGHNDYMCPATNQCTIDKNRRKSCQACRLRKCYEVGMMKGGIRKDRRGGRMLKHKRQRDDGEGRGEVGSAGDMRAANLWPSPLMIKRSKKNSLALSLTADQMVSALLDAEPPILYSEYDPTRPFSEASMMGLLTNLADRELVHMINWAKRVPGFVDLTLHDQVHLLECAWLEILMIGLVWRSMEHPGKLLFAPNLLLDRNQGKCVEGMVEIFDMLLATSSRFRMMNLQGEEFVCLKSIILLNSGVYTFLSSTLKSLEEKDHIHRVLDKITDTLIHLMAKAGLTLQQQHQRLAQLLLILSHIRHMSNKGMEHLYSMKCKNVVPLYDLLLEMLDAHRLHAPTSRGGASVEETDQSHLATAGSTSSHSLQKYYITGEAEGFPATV

SMILES	IC50 [nM]
COc1c([C@@H]2c3ccc4[nH]ncc4c3C[C@@H](C)N2CC(C)(F)F)ccc(/C=C/C(=O)O)c1F	1.26
COc1cc(/C=C/C(=O)O)ccc1[C@]1(C)c2ccc3[nH]ncc3c2C[C@@H](C)N1CC(C)(C)F	3.98
CC(C)CN1CCc2cccc3[nH]cc(c23)C1c1ccc(/C=C/C(=O)O)cc1 (configuration not stated)	39800
CC(C)CN1CCc2c(ccc3[nH]ncc23)[C@H]1c1ccc(/C=C/C(=O)O)cc1	25.1
CC(C)CN1CCc2c(ccc3[nH]ccc23)C1c1ccc(/C=C/C(=O)O)cc1 (configuration not stated)	316

Next, values leading:

IC50 [nM]	SMILES
0.501	COc1cc(/C=C/C(=O)O)c(F)cc1[C@@H]1c2ccc3[nH]ncc3c2C[C@@H](C)N1CC(C)(F)F
1.26	CC(C)CN1[C@H](c2c(F)cc(/C=C/C(=O)O)cc2F)c2ccc3[nH]ncc3c2C[C@H]1C
0.316	COc1cc(/C=C/C(=O)O)cc(F)c1[C@@H]1c2ccc3[nH]ncc3c2C[C@@H](C)N1CC(C)(F)F

test system: not listed separately; assay: Lipophilicity, log D of the compound at pH 7.4 by shake flask method; format: physicochemical; details: buffer
Method in brief: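 Shake-flask measurement of logD at pH 7.4.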

SMILES	logD
COc1c([C@@H]2c3ccc4[nH]ncc4c3C[C@@H](C)N2CC(C)(F)F)ccc(/C=C/C(=O)O)c1F	2.6
COc1cc(/C=C/C(=O)O)ccc1[C@]1(C)c2ccc3[nH]ncc3c2C[C@@H](C)N1CC(C)(C)F	1.9
CC(C)CN1CCc2cccc3[nH]cc(c23)C1c1ccc(/C=C/C(=O)O)cc1 (configuration not stated)	1
CC(C)CN1CCc2c(ccc3[nH]ncc23)[C@H]1c1ccc(/C=C/C(=O)O)cc1	1.9
CC(C)CN1CCc2c(ccc3[nH]ccc23)C1c1ccc(/C=C/C(=O)O)cc1 (configuration not stated)	1.7

Other lines, results leading:

logD	SMILES
2.6	COc1cc(/C=C/C(=O)O)c(F)cc1[C@@H]1c2ccc3[nH]ncc3c2C[C@@H](C)N1CC(C)(F)F
3	CC(C)CN1[C@H](c2c(F)cc(/C=C/C(=O)O)cc2F)c2ccc3[nH]ncc3c2C[C@H]1C
2.8	COc1cc(/C=C/C(=O)O)cc(F)c1[C@@H]1c2ccc3[nH]ncc3c2C[C@@H](C)N1CC(C)(F)F

test system: not listed separately; assay: Glutathione reactivity in human liver microsomes assessed as GSH trapping ratio of compound to clozapine; format: ADME, Microsome; details: not given
Method in brief: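 Glutathione trapping in human liver microsomes, expressed as a ratio to clozapine.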

Ratio	SMILES
< 0.04	CC(C)CN1[C@H](c2c(F)cc(/C=C/C(=O)O)cc2F)c2ccc3[nH]ncc3c2C[C@H]1C
< 0.04	CC(C)CN1CCc2c(ccc3[nH]ncc23)[C@H]1c1ccc(/C=C/C(=O)O)cc1

test system: not listed separately; assay: Intrinsic clearance in rat hepatocytes assessed per million cells; format: ADME, cell-based, Hepatocyte; details: read-out: CLH
Method in brief: (§2)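 Rate of metabolism (µl/min/10⁶ cells) measured from DMSO stock in isolated hepatocytes diluted to 1x10⁶ cells/mL.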

SMILES	hepatocyte CLint [µL/min/1e6 cells]
COc1c([C@@H]2c3ccc4[nH]ncc4c3C[C@@H](C)N2CC(C)(F)F)ccc(/C=C/C(=O)O)c1F	17
COc1cc(/C=C/C(=O)O)ccc1[C@]1(C)c2ccc3[nH]ncc3c2C[C@@H](C)N1CC(C)(C)F	10
CC(C)CN1CCc2cccc3[nH]cc(c23)C1c1ccc(/C=C/C(=O)O)cc1 (configuration not stated)	10
CC(C)CN1CCc2c(ccc3[nH]ncc23)[C@H]1c1ccc(/C=C/C(=O)O)cc1	10
CC(C)CN1CCc2c(ccc3[nH]ccc23)C1c1ccc(/C=C/C(=O)O)cc1 (configuration not stated)	20

Second part, the compound after the results:

hepatocyte CLint [µL/min/1e6 cells]	SMILES
22	COc1cc(/C=C/C(=O)O)c(F)cc1[C@@H]1c2ccc3[nH]ncc3c2C[C@@H](C)N1CC(C)(F)F
19	CC(C)CN1[C@H](c2c(F)cc(/C=C/C(=O)O)cc2F)c2ccc3[nH]ncc3c2C[C@H]1C
32	COc1cc(/C=C/C(=O)O)cc(F)c1[C@@H]1c2ccc3[nH]ncc3c2C[C@@H](C)N1CC(C)(F)F

biological target: T1, Estrogen receptor; assay: Induction of ERalpha degradation in human MCF7 cells after 18 to 24 hrs by in multiplexed cell assay; format: cell-based; details: not given
Method in brief: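 MCF-7 cells were kept at 37 °C, 5% CO₂ in phenol red-free RPMI1640 with 5% charcoal-stripped FCS and 2 mmol/L glutamine. Compounds came from 10 mmol/L DMSO stocks.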

SMILES	IC50 [nM]
COc1c([C@@H]2c3ccc4[nH]ncc4c3C[C@@H](C)N2CC(C)(F)F)ccc(/C=C/C(=O)O)c1F	6.31
COc1cc(/C=C/C(=O)O)ccc1[C@]1(C)c2ccc3[nH]ncc3c2C[C@@H](C)N1CC(C)(C)F	2.51
CC(C)CN1CCc2cccc3[nH]cc(c23)C1c1ccc(/C=C/C(=O)O)cc1 (configuration not stated)	> 10000
CC(C)CN1CCc2c(ccc3[nH]ncc23)[C@H]1c1ccc(/C=C/C(=O)O)cc1	6.31
CC(C)CN1CCc2c(ccc3[nH]ccc23)C1c1ccc(/C=C/C(=O)O)cc1 (configuration not stated)	63.1

The remaining lines, values ahead:

IC50 [nM]	SMILES
0.316	COc1cc(/C=C/C(=O)O)c(F)cc1[C@@H]1c2ccc3[nH]ncc3c2C[C@@H](C)N1CC(C)(F)F
0.794	CC(C)CN1[C@H](c2c(F)cc(/C=C/C(=O)O)cc2F)c2ccc3[nH]ncc3c2C[C@H]1C
0.2	COc1cc(/C=C/C(=O)O)cc(F)c1[C@@H]1c2ccc3[nH]ncc3c2C[C@@H](C)N1CC(C)(F)F

test system: not listed separately; assay: Intrinsic clearance in human hepatocytes assessed per million cells; format: ADME, cell-based, Hepatocyte; details: read-out: CLH; method in brief: as §2

SMILES	hepatocyte CLint [µL/min/1e6 cells]
COc1c([C@@H]2c3ccc4[nH]ncc4c3C[C@@H](C)N2CC(C)(F)F)ccc(/C=C/C(=O)O)c1F	7
COc1cc(/C=C/C(=O)O)ccc1[C@]1(C)c2ccc3[nH]ncc3c2C[C@@H](C)N1CC(C)(C)F	4
CC(C)CN1CCc2c(ccc3[nH]ncc23)[C@H]1c1ccc(/C=C/C(=O)O)cc1	51
CC(C)CN1CCc2c(ccc3[nH]ccc23)C1c1ccc(/C=C/C(=O)O)cc1 (configuration not stated)	8

Results, then the compound that gave them:

hepatocyte CLint [µL/min/1e6 cells]	SMILES
5	COc1cc(/C=C/C(=O)O)c(F)cc1[C@@H]1c2ccc3[nH]ncc3c2C[C@@H](C)N1CC(C)(F)F
22	CC(C)CN1[C@H](c2c(F)cc(/C=C/C(=O)O)cc2F)c2ccc3[nH]ncc3c2C[C@H]1C
6	COc1cc(/C=C/C(=O)O)cc(F)c1[C@@H]1c2ccc3[nH]ncc3c2C[C@@H](C)N1CC(C)(F)F

test system: not listed separately; assay: Fraction unbound in 10% human plasma by equilibrium dialysis; format: ADME, cell-free; details: 10% plasma; method in brief: as §1

SMILES	fraction unbound
COc1c([C@@H]2c3ccc4[nH]ncc4c3C[C@@H](C)N2CC(C)(F)F)ccc(/C=C/C(=O)O)c1F	0.0082
COc1cc(/C=C/C(=O)O)ccc1[C@]1(C)c2ccc3[nH]ncc3c2C[C@@H](C)N1CC(C)(C)F	0.077
CC(C)CN1CCc2cccc3[nH]cc(c23)C1c1ccc(/C=C/C(=O)O)cc1 (configuration not stated)	0.11
CC(C)CN1CCc2c(ccc3[nH]ncc23)[C@H]1c1ccc(/C=C/C(=O)O)cc1	0.07
CC(C)CN1CCc2c(ccc3[nH]ccc23)C1c1ccc(/C=C/C(=O)O)cc1 (configuration not stated)	0.033

More lines, now with the values ahead:

fraction unbound	SMILES
0.012	COc1cc(/C=C/C(=O)O)c(F)cc1[C@@H]1c2ccc3[nH]ncc3c2C[C@@H](C)N1CC(C)(F)F
0.0048	CC(C)CN1[C@H](c2c(F)cc(/C=C/C(=O)O)cc2F)c2ccc3[nH]ncc3c2C[C@H]1C
0.007	COc1cc(/C=C/C(=O)O)cc(F)c1[C@@H]1c2ccc3[nH]ncc3c2C[C@@H](C)N1CC(C)(F)F
